Data set [1] has as its target Muscarinic acetylcholine receptor M3 (Homo sapiens, UniProt P20309). The data set is described as follows: Displacement of [3H]NMS from recombinant human M3 receptor expressed in CHO-K1 cells after 16 hrs by SPA method. It is filed as cell-based. An outline of the steps:
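Nonspecific binding defined with atropine 1 µM; eight total-binding replicates per plate. Incubated at room temperature at least 16 h to equilibrium before counting; n ≥ 2.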

The subject of data set [2] is Cavia porcellus. Kind of data set: Toxicity in guinea pig assessed as reduction of pilocarpine-induced salivation administered via intranasal administered for 4 hrs followed by pilocarpine challenge measured every 5 mins for 15 mins. The format is organism-based. An outline of the steps: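 Compound or vehicle given intranasally under halothane. At 4 h, animals were anaesthetised with urethane and the mouth dried with gauze for 5 min. Baseline saliva taken on a pre-weighed pad over 5 min. Pilocarpine 0.6 mg/kg given subcutaneously, then pads replaced every 5 min for 15 min and saliva quantified by pad weight gain.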

For data set [3], the target named is Muscarinic acetylcholine receptor M3 (Cavia porcellus, UniProt Q8VH26). Kind of data set: Antagonist activity at M3 receptor in Dunkin-Hartley guinea pig trachea assessed as inhibition of methacholine-induced airway smooth muscle contraction after 1 to 4 hrs. Conditions: read-out: pA2 (converted). In a few lines:
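Isolated guinea pig tracheal rings equilibrated 1 h, re-tensioned to 1 g, primed with methacholine, then a cumulative methacholine curve (3 × 10^-9 to 3 × 10^-5 M). Vehicle or compound equilibrated 1 or 4 h before a second curve (3 × 10^-9 to 1 × 10^-3 M final). Isometric force as % of curve-1 maximum. pA2 calculated from vehicle and test A50 values; n = 2.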

Data set [4] deals with Cavia porcellus. Kind of data set: Inhibition of methacholine-induced bronchoconstriction in Dunkin-Hartley guinea pig administered via intratracheal/intranasal after 24 hrs relative to control. The format is functional. In a few lines: (§1)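 Dunkin-Hartley guinea pigs dosed in 0.9% saline by intratracheal or intranasal microsprayer under halothane. At 2, 4, 24 or 48 h, animals were terminally anaesthetised with pentobarbitone and ventilated at 60 breaths/min, 2 mL tidal volume. Peak respiratory resistance measured after IV methacholine 10 μg/kg. Percent inhibition calculated against a time-matched vehicle group. For duration, dosing was at the ED80 dose, measured or predicted from trachea potency.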

Data set [5] concerns Cavia porcellus. Kind of data set: Inhibition of methacholine-induced bronchoconstriction in Dunkin-Hartley guinea pig administered via intratracheal/intranasal after 2 to 4 hrs relative to control. The format is functional. To be noted: inhaled or nasal. An outline of the steps: as §1
Data set [6] in a line: Therapeutic index, ratio of ED80 for methacholine-induced bronchoconstriction in Dunkin-Hartley guinea pig to EC50 for reduction of pilocarpine-induced salivation in guinea pig. The format is organism-based, Cavia porcellus. Conditions: in vivo, read-out: TI.
Data set [7] is described as follows: Intrinsic clearance in human liver microsomes. The format is ADME. Conditions: read-out: CLH.
The nature of data set [8]: Plasma protein binding in human. The format is ADME, cell-free. To be noted: read-out: PPB (converted).
Data set [9] concerns Cavia porcellus. Kind of data set: Inhibition of methacholine-induced bronchoconstriction in Dunkin-Hartley guinea pig administered via intratracheal/intranasal after 48 hrs relative to control. It is filed as functional. In a few lines: as §1
Data set [10] can be described thus: Half life in guinea pig lung administered via intratracheal instillation at 1 ug/kg by HPLC-MS analysis. It is filed as ADME, tissue-based, Cavia porcellus. Conditions: inhaled or intranasal, 0.001 mg/kg. An outline of the steps:
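Halothane-anaesthetised guinea pigs given 1 μg/kg by intratracheal instillation. Lungs collected at 0.25-24 h after barbiturate overdose, homogenised in phosphate buffer and added to ice-cold methanol. Supernatant analysed by mass spectrometry/HPLC.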

Sequence of Muscarinic acetylcholine receptor M3 (Cavia porcellus, UniProt Q8VH26) (Q8VH26 whole entry): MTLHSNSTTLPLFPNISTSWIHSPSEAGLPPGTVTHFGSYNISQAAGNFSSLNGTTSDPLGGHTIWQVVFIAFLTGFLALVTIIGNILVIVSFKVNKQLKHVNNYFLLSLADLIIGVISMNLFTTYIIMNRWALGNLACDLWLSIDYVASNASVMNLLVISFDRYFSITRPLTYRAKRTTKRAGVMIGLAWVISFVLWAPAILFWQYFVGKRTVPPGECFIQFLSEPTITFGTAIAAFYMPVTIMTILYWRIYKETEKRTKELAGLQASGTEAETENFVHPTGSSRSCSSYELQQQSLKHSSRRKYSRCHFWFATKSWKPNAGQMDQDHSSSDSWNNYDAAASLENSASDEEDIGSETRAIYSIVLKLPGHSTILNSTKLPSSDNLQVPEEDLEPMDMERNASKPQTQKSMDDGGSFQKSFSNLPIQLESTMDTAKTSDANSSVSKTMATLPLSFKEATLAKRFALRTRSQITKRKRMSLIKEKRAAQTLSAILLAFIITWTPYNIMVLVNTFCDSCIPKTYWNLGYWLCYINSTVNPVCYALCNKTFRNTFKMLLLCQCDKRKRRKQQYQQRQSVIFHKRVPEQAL
Sequence of Muscarinic acetylcholine receptor M3 (Homo sapiens, UniProt P20309) (P20309 whole entry): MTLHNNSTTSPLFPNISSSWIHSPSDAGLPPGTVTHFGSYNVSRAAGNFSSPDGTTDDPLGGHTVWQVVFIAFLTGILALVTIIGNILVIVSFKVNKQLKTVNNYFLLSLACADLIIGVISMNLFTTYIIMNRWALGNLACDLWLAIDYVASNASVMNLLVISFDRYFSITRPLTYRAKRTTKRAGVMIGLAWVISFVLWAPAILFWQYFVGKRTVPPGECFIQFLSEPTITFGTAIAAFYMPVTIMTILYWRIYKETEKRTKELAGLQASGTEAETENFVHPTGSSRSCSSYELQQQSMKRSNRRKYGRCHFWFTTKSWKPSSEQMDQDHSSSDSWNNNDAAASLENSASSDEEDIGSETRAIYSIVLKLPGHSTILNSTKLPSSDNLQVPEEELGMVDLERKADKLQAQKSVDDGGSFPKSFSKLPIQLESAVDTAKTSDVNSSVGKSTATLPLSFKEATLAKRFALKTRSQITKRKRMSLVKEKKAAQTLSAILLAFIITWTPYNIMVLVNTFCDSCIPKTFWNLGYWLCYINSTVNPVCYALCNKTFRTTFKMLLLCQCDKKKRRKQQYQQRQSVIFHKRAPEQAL

Consider `O=C(C[N+]12CCC(CC1)[C@@H](OC(=O)C1(C3=CC=CC3)CCCCCC1)C2)Nc1cnccn1`, for which the half-inhibitory concentration (IC50) in data set [1] was < 126 pM. Besides, the EC50 with Cavia porcellus [2] is > 10 µg/kg. For the same compound, in data set [3], the Kb is 126 pM. For the same compound, the “inhibition (INH)” value stood at 88% with Cavia porcellus [4] and 73% in the data set on Cavia porcellus [9]. Besides, the ED80 in the data set on Cavia porcellus [5] turned out to be 1 µg/kg. The selectivity ratio in data set [6] was ≥ 10. The microsomal CLint in [7] is 43 µL/min/mg. The fraction unbound in [8] is 0.075. The half-life in data set [10] is 23 h.

Source of the values: ChEMBL document CHEMBL3085673, “The design of a novel series of muscarinic receptor antagonists leading to AZD8683, a potential inhaled treatment for COPD” (Bioorg Med Chem Lett, 2013).
